By IC50 is commonly meant the concentration that gives 50% inhibition.

The structures appear in SMILES notation.

Assay [1] deals with colon carcinoma cell line HCT-15. Briefly: MTT cytotoxicity assay, HCT-15. Type of assay: cell-based. The settings on record: Homo sapiens, HCT-15, 72 h, read-out: IC50 Colon HCT15. In outline: (§1)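 Cells grown as adherent monolayers in DMEM with 10% FBS at 37 °C under humidified 5% CO2. Cells were trypsin-harvested and seeded at 5×10^3 per well, then graded concentrations of test compound were added for 72 h. MTT (4 mg/mL solution) was added for 4 h, formazan dissolved in DMSO and A570 read. IC50 derived from percent survival; mean ± SD, 2–3 experiments in triplicate.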
For orientation: Tetrazolium assays rely on reduction of a dye to a coloured formazan, in cell work by metabolically active cells.

The subject of assay [2] is pancreatic cancer cell line PANC-1. Briefly: MTT cytotoxicity assay, PANC-1. Type of assay: cell-based. To be noted: Homo sapiens, PANC-1, 72 h, read-out: IC50 Pancreas PANC-1. In outline: as §1
Assay [3] relates to prostatic cancer cell line DU-145. Briefly: MTT cytotoxicity assay, DU-145. The assay is classed as cell-based. The settings on record: Homo sapiens, DU-145, 72 h, read-out: IC50 Prostate DU-145. In outline:
as §1

The subject of assay [4] is mouse fibroblast KB-31. Briefly: MTT cytotoxicity assay, KB-31. The assay is classed as cell-based. The settings on record: KB 3-1, 72 h, read-out: IC50 Mouse fibroblast KB-31. Summed up: as §1
Assay [5] deals with MCF-7 (breast cancer). Briefly: MTT cytotoxicity assay, MCF-7. The assay is classed as cell-based, human. To be noted: Homo sapiens, MCF7, 72 h, read-out: IC50 Breast MCF-7. In outline: (§2)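 Media: EMEM for MCF-7, McCoy's 5a for SaOS-2, RPMI-1640 for K562, each with NaHCO3, sodium pyruvate, 10% fetal calf serum and 1% penicillin/streptomycin. Culture at 37 °C, humidified 5% CO2. Seeded 5×10^3 cells/well and exposed to graded test compound for 72 h. MTT for 4 h, DMSO solubilisation, A570. IC50 from percent survival; mean ± SD, 2–3 experiments in triplicate.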

Assay [6] deals with Lung cancer cell line A549. Briefly: MTT cytotoxicity assay, A549. The assay is classed as cell-based. To be noted: Homo sapiens, A549, read-out: IC50 Lung A549.
Assay [7] concerns SaOS-2 (osteosarcoma). Briefly: MTT cytotoxicity assay, SaOS-2. The settings on record: Homo sapiens, SAOS-2, 72 h, read-out: IC50 Bone SaoS2. The assay is classed as cell-based, human. In outline:
as §2

In assay [8] the test system is human embryonic kidney cells HEK293. The experiment in a line: MTT cytotoxicity assay, HEK293. The assay is classed as cell-based. To be noted: Homo sapiens, HEK293, 72 h, read-out: IC50 Normal HEK293. Summed up: as §1
In assay [9] the test system is breast carcinoma cell line MDA-MB-468. Briefly: MTT cytotoxicity assay, MDA-MB-468. Type of assay: cell-based. To be noted: Homo sapiens, MDA-MB-468, 72 h, read-out: IC50 Breast MDAMB-468. Summed up:
as §1

Assay [10] addresses T1, COX-1 (Ovis aries, UniProt P05979).
T1 sequence (P05979 25-600): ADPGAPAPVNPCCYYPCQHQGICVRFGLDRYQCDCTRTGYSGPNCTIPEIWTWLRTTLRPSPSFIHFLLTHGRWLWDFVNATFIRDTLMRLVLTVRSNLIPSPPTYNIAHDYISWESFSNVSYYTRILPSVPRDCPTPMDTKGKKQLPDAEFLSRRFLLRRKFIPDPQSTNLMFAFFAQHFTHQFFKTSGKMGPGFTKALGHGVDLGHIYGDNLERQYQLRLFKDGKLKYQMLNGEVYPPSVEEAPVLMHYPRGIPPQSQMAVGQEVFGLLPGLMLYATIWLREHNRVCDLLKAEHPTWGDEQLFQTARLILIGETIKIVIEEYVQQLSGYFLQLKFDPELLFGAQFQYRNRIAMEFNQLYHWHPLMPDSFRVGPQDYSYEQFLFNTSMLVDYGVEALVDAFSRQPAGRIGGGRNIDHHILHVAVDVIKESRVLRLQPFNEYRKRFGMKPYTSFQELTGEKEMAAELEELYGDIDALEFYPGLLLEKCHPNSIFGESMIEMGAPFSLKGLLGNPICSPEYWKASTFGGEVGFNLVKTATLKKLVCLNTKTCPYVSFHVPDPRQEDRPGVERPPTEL
Briefly: COX-1 inhibition, chromogenic TMPD oxidation assay. Type of assay: biochemical, Ram.

Assay [11] deals with breast carcinoma cell line MDA-MB-231. Briefly: MTT cytotoxicity assay, MDA-MB-231. Type of assay: cell-based. The settings on record: Homo sapiens, MDA-MB-231, 72 h, read-out: IC50 Breast MDAMB-231. Summed up:
as §1

Assay [12] has as its system K562 (myelogenous leukemia). The experiment in a line: MTT cytotoxicity assay, K562. The settings on record: Homo sapiens, K562, 72 h, read-out: IC50 Blood K562. The assay is classed as cell-based, human. In outline: as §2
In assay [13] the target is T2, Recombinant human COX-2 (Homo sapiens, UniProt P35354).
T2 sequence (P35354 18-604): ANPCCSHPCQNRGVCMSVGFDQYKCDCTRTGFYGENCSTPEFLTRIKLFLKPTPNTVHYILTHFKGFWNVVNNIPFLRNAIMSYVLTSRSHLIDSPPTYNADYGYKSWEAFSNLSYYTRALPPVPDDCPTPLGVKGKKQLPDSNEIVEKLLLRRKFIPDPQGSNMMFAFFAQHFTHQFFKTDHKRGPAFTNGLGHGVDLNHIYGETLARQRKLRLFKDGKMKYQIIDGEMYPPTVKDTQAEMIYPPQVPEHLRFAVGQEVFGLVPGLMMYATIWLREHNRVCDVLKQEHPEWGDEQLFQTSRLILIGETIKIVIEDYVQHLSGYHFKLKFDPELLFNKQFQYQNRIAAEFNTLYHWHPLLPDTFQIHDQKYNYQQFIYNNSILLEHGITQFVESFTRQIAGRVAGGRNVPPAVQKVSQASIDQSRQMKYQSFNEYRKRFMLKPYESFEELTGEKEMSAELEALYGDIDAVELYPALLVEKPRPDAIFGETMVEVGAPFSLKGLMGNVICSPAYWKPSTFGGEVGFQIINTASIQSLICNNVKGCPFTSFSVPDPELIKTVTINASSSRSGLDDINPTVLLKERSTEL
Briefly: biochemical. The settings on record: for IC50: IC50 COX-2, recombinant human COX-2, TMPD oxidation at 603 nm; for Selectivity ratio COX-2/COX-1: ratio of IC50 COX-2 to IC50 COX-1. The assay is classed as biochemical.

With `COc1cccc(-c2nc3cccnc3n2-c2ccc(F)cc2)c1` [Compound 3b, 3-(4-Fluorophenyl)-2-(3-methoxyphenyl)-3H-imidazo[4,5-b]pyridine], the IC50 in [1] was > 100 µM; in [2], > 100 µM; in [3], > 100 µM; in assay [4], 75 µM; in [5], 69 µM; in [6] it was > 100 µM. Moreover, the IC50 in [7] is 67 µM; in assay [8] it was > 100 µM; in [9], 66.5 µM; in [10], 15 ± 0.13 µM; in [11] it was > 100 µM; in [12], 46 µM.

For `Fc1ccc(-n2c(-c3cccc(C(F)(F)F)c3)nc3cccnc32)cc1` [Compound 3c, 3-(4-Fluorophenyl)-2-(3-(trifluoromethyl)phenyl)-3H-imidazo[4,5-b]pyridine], the half-maximal inhibitory concentration (IC50) in [1] is > 100 µM; in assay [13], 15.1 ± 0.9 µM; in assay [2], > 100 µM; in [3], > 100 µM; in assay [4], > 100 µM; in [5] it was 44 µM. Besides, the IC50 in assay [6] is > 100 µM; in assay [7], 52.5 µM; in [8], > 100 µM; in assay [9] it was > 100 µM; in assay [10] it was 36 ± 1.4 µM; in [11], > 100 µM. In addition, in [12], the 50% inhibitory concentration (IC50) worked out at 42 µM. In [13], the “Selectivity ratio COX-2/COX-1” value is reported as 0.42.

On to `FC(F)(F)c1cccc(-c2nc3cccnc3n2-c2ccc(Cl)cc2)c1` [Compound 3f, 3-(4-Chlorophenyl)-2-(3-(trifluoromethyl)phenyl)-3H-imidazo[4,5-b]pyridine], for which the 50% inhibitory concentration (IC50) was > 100 µM in [1]; 9.2 ± 0.02 µM in assay [13]; > 100 µM in assay [2]; > 100 µM in [3]; > 100 µM in assay [4]; 49.9 µM in [5]. Besides, the 50% inhibitory concentration (IC50) is > 100 µM in assay [6]; 53.5 µM in [7]; > 100 µM in assay [8]; > 100 µM in assay [9]; 21.8 ± 1.1 µM in assay [10]; > 100 µM in [11]. In addition, in assay [12], the concentration for half-maximal inhibition (IC50) came out at 43 µM. For the same molecule, the “selectivity for COX-2 over COX-1” value in assay [13] (from IC50 values against COX-2 and COX-1) was 2 fold. The “Selectivity ratio COX-2/COX-1” value in assay [13] was 0.42.

As for `COc1cc(-c2nc3cccnc3n2-c2ccc(Cl)cc2)cc(OC)c1OC` [Compound 3g, 3-(4-Chlorophenyl)-2-(3,4,5-trimethoxyphenyl)-3H-imidazo[4,5-b]pyridine], the IC50 in assay [1] is > 100 µM; in assay [13], 22.4 ± 2.5 µM; in assay [2], 83.5 µM; in assay [3], > 100 µM; in [4], 64.4 µM; in [5], 56 µM. For the same molecule, the half-maximal inhibitory concentration (IC50) is > 100 µM in assay [6]; 55 µM in assay [7]; > 100 µM in assay [8]; 69.3 µM in assay [9]; 19.1 ± 0.3 µM in assay [10]; > 100 µM in assay [11]. Also, in [12], the IC50 was found to be 47 µM. In [13], the “Selectivity ratio COX-2/COX-1” value amounted to 1.17.
